# From ChEMBL document CHEMBL4038323, “Discovery and Kinetic Profiling of 7-Aryl-1,2,4-triazolo[4,3-a]pyridines: Positive Allosteric Modulators of the Metabotropic Glutamate Receptor 2” (J Med Chem, 2017)
# The source made the active and inactive calls. No cut-off for these calls is given here.
# What was measured:
# [1] = target: Metabotropic glutamate receptor 3 (Homo sapiens) (UniProt Q14832); assay: Agonist activity at human metabotropic glutamate receptor 3 expressed in HEK293 cells assessed as induction of Ca2+ internalization after 1 hr by fluo-4-AM dye based fluorescence assay; assay type: functional, cell-based
# [2] = target: T1, Metabotropic glutamate receptor 2 (Homo sapiens, UniProt Q14416); assay: Binding affinity to human metabotropic glutamate receptor 2 expressed in CHOK1 cell membranes by scintillation proximity assay
# Target sequence in this assay (Q14416 whole entry): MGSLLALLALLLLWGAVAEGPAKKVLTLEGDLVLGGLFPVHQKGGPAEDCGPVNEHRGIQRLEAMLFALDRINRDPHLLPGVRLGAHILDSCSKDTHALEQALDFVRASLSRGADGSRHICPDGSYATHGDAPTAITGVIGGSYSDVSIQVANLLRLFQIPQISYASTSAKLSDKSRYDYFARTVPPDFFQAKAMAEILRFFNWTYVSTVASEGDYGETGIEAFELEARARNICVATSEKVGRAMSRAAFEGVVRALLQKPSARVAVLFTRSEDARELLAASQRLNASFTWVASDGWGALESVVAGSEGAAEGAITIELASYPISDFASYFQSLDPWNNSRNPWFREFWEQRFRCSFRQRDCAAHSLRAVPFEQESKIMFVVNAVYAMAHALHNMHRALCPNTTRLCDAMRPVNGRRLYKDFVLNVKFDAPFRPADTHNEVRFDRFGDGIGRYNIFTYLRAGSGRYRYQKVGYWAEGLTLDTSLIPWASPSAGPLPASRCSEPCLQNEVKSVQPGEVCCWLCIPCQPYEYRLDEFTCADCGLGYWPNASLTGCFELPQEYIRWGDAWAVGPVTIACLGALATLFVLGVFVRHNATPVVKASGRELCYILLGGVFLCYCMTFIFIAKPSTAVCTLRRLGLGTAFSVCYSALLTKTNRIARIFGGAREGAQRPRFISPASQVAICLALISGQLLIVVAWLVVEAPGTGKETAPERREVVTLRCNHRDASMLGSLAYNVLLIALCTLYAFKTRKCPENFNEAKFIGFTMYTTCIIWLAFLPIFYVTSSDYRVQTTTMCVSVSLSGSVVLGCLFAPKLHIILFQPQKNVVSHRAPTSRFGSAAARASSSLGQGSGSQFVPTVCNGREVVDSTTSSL
# [3] = target: Metabotropic glutamate receptor 4 (Homo sapiens) (UniProt Q14833); assay: Agonist activity at human metabotropic glutamate receptor 4 assessed as increase in [35S]GTPgammaS binding preincubated for 30 mins followed by [35S]GTPgammaS addition measured after 30 mins by Topcount scintillation counting method; assay type: functional
# [4] = target: T1, Metabotropic glutamate receptor 2; assay: Positive allosteric modulation of human metabotropic glutamate receptor 2 expressed in CHOK1 cell membranes assessed as increase in glutamate-induced [35S]GTPgammaS binding preincubated for 30 mins followed by [35S]GTPgammaS addition measured after 30 mins by Topcount scintillation counting method; assay type: functional
# Target sequence in this assay (Q14416 whole entry): as above
# [5] = target: Metabotropic glutamate receptor 6 (Rattus norvegicus) (UniProt P35349); assay: Antagonist activity at rat metabotropic glutamate receptor 6 expressed in CHO cell membranes assessed as inhibition of glutamate-induced [35S]GTPgammaS binding preincubated for 30 mins followed by [35S]GTPgammaS addition measured after 30 mins by Topcount scintillation counting method; assay type: functional
# Metabotropic glutamate receptor 6 (Rattus norvegicus), sequence (P35349 whole entry): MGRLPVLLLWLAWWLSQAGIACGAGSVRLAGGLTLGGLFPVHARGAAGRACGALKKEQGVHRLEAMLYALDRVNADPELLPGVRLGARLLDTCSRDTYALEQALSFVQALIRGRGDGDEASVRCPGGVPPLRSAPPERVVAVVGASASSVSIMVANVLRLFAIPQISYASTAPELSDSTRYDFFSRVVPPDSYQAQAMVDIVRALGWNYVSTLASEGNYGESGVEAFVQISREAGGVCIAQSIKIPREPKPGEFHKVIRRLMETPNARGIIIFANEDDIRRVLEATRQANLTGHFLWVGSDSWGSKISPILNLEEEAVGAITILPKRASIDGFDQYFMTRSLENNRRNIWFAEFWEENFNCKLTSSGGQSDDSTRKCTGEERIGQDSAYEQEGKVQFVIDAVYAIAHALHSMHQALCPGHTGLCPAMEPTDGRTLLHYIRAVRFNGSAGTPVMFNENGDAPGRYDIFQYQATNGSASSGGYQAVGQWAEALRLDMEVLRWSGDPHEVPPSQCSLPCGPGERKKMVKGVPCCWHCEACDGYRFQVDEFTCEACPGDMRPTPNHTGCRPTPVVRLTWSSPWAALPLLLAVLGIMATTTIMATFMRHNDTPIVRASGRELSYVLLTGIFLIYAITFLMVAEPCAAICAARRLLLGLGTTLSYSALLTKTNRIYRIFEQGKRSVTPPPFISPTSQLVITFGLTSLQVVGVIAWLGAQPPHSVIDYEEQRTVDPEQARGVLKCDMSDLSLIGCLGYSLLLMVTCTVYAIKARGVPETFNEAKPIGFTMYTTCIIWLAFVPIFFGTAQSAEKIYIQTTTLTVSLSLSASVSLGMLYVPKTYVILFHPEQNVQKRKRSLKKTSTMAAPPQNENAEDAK
# [6] = target: Metabotropic glutamate receptor 8 (Homo sapiens) (UniProt O00222); assay: Agonist activity at human metabotropic glutamate receptor 8 expressed in HEK293 cells assessed as induction of Ca2+ internalization after 1 hr by fluo-4-AM dye based fluorescence assay; assay type: functional, cell-based
# [7] = target: T1, Metabotropic glutamate receptor 2; assay: Displacement of [3H]JNJ-46281222 from human metabotropic glutamate receptor 2 expressed in CHOK1 cell membranes assessed as residence time measured every 30 sec for 120 mins by scintillation proximity assay
# Method in brief: (§1)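 For the SPA competition association, CHO-K1_hmGlu2 membranes (20 µg) were pre-coupled 30 min to WGA SPA beads, then mixed with 6 nM [3H]JNJ-46281222, competitor and 1 mM glutamate. Counts were read every 30 s for 120 min at 28°C.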
# Target sequence in this assay (Q14416 19-872 limits assumed): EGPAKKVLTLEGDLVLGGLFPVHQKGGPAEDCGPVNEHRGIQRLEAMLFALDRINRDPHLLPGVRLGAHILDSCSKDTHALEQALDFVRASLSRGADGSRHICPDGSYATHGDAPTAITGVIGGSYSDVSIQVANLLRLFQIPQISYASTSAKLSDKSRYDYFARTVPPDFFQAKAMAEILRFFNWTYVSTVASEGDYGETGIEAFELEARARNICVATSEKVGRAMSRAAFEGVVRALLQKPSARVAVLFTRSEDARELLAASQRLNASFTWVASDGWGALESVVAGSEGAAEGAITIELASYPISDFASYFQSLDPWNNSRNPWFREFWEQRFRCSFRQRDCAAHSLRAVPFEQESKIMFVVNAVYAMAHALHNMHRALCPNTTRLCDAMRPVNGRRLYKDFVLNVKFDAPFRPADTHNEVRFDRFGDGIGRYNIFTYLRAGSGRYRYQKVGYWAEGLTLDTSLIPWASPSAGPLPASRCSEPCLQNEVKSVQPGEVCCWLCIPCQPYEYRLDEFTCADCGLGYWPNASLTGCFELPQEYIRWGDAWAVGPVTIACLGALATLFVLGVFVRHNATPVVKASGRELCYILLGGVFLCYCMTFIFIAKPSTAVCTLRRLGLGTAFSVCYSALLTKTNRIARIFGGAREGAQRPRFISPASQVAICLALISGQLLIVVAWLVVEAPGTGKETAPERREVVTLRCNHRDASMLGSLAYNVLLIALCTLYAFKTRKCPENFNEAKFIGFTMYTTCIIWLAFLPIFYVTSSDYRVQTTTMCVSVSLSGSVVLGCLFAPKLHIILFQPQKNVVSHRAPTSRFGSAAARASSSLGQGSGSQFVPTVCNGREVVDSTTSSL
# [8] = target: T1, Metabotropic glutamate receptor 2; assay: Displacement of [3H]JNJ-46281222 from human metabotropic glutamate receptor 2 expressed in CHOK1 cell membranes assessed as dissociation rate constant measured every 30 sec for 120 mins by scintillation proximity assay; method in brief: as §1
# Target sequence in this assay (Q14416 19-872 limits assumed): as above
# [9] = target: Metabotropic glutamate receptor 7 (Homo sapiens) (UniProt Q14831); assay: Antagonist activity at human metabotropic glutamate receptor 7 expressed in HEK293 cells assessed as inhibition of glutamate-induced Ca2+ internalization after 1 hr by fluo-4-AM dye based fluorescence assay; assay type: functional, cell-based
# Metabotropic glutamate receptor 7 (Homo sapiens), sequence (Q14831 whole entry): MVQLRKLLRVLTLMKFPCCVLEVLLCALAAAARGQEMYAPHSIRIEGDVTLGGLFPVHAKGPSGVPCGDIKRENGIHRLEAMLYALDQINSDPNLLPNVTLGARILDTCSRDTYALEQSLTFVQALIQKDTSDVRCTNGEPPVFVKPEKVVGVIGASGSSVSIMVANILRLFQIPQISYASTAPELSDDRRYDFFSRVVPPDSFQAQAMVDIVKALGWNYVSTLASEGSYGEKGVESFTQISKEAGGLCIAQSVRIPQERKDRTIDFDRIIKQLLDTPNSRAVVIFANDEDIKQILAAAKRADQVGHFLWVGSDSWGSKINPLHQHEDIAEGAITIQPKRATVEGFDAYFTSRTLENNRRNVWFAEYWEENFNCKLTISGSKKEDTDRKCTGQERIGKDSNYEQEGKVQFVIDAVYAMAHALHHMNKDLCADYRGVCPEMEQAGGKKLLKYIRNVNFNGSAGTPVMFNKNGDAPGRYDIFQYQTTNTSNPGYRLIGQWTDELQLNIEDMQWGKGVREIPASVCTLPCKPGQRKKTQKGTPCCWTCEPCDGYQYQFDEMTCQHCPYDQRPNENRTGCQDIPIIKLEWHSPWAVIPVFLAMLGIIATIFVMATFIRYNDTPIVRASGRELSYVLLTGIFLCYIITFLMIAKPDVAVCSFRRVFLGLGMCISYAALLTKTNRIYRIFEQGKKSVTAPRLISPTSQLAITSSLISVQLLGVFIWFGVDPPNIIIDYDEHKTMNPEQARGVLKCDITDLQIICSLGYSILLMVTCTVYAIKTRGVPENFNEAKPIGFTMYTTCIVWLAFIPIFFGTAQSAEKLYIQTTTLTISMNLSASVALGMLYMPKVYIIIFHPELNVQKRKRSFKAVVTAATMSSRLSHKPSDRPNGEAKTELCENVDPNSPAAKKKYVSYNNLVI
# [10] = target: Metabotropic glutamate receptor 4 (Homo sapiens) (UniProt Q14833); assay: Antagonist activity at human metabotropic glutamate receptor 4 assessed as inhibition of glutamate-induced [35S]GTPgammaS binding preincubated for 30 mins followed by [35S]GTPgammaS addition measured after 30 mins by Topcount scintillation counting method; assay type: functional
# [11] = target: Metabotropic glutamate receptor 8 (Homo sapiens) (UniProt O00222); assay: Antagonist activity at human metabotropic glutamate receptor 8 expressed in HEK293 cells assessed as inhibition of glutamate-induced Ca2+ internalization after 1 hr by fluo-4-AM dye based fluorescence assay; assay type: functional, cell-based
# [12] = target: Metabotropic glutamate receptor 3 (Homo sapiens) (UniProt Q14832); assay: Antagonist activity at human metabotropic glutamate receptor 3 expressed in HEK293 cells assessed as inhibition of glutamate-induced Ca2+ internalization after 1 hr by fluo-4-AM dye based fluorescence assay; assay type: functional, cell-based
# [13] = target: Metabotropic glutamate receptor 5 (Homo sapiens) (UniProt P41594); assay: Positive allosteric modulation of human metabotropic glutamate receptor 5 expressed in HEK293 cells assessed as induction of Ca2+ […] after 1 hr in the presence of glutamate by fluo-4-AM dye based fluorescence assay; assay type: functional, cell-based
# [14] = target: Metabotropic glutamate receptor 6 (Rattus norvegicus) (UniProt P35349); assay: Agonist activity at rat metabotropic glutamate receptor 6 expressed in CHO cell membranes assessed as increase in [35S]GTPgammaS binding preincubated for 30 mins followed by [35S]GTPgammaS addition measured after 30 mins by Topcount scintillation counting method; assay type: functional
# [15] = target: T1, Metabotropic glutamate receptor 2; assay: Displacement of [3H]JNJ-46281222 from human metabotropic glutamate receptor 2 expressed in CHOK1 cell membranes assessed as association rate constant measured every 30 sec for 120 mins by scintillation proximity assay; method in brief: as §1
# Target sequence in this assay (Q14416 19-872 limits assumed): as the sequence (Q14416 19-872 limits assumed) above
# [16] = target: T1, Metabotropic glutamate receptor 2; assay: Displacement of [3H]-JNJ46281222 from human metabotropic glutamate receptor 2 expressed in CHOK1 cell membranes after 60 mins by microbeta counting analysis
# Target sequence in this assay (Q14416 whole entry): as the sequence (Q14416 whole entry) above
# [17] = target: Metabotropic glutamate receptor 1 (Homo sapiens) (UniProt Q13255); assay: Antagonist activity at human metabotropic glutamate receptor 1 expressed in HEK293 cells assessed as inhibition of glutamate-induced Ca2+ internalization after 1 hr by fluo-4-AM dye based fluorescence assay; assay type: functional, cell-based
# Metabotropic glutamate receptor 1 (Homo sapiens), sequence (Q13255 19-1194 limits assumed): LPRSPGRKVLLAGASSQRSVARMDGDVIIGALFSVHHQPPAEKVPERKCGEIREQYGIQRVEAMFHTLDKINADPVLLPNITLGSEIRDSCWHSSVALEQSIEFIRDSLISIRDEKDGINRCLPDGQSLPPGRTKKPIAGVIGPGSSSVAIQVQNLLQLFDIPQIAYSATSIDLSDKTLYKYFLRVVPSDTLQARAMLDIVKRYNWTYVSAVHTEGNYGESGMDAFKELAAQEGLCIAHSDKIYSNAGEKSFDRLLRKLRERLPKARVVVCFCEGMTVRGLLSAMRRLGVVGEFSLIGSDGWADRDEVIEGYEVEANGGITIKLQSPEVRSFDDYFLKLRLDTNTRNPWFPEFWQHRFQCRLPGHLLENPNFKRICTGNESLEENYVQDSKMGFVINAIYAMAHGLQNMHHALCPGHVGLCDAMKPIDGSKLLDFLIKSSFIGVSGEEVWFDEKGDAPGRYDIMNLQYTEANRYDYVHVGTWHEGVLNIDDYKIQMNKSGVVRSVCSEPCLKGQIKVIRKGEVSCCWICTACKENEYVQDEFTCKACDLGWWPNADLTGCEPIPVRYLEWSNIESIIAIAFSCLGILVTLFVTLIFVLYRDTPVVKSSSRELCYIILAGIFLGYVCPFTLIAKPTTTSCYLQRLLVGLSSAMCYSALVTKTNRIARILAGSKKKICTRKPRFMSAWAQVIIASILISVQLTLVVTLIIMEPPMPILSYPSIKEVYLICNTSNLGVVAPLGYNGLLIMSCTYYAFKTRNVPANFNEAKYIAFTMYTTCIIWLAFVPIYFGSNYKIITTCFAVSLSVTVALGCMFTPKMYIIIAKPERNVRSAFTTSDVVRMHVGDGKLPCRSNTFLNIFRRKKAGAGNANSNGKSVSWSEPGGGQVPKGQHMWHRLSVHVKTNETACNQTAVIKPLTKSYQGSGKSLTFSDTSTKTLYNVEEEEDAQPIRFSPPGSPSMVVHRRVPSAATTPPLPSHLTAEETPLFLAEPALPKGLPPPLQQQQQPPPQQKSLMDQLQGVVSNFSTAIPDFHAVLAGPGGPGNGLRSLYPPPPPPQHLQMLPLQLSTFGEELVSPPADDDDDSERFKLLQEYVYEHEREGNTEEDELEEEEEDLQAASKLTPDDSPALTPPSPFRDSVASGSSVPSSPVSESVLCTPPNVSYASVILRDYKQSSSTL
# [18] = target: Metabotropic glutamate receptor 7 (Homo sapiens) (UniProt Q14831); assay: Agonist activity at human metabotropic glutamate receptor 7 expressed in HEK293 cells assessed as induction of Ca2+ internalization after 1 hr by fluo-4-AM dye based fluorescence assay; assay type: functional, cell-based
# [19] = target: Metabotropic glutamate receptor 1 (Homo sapiens) (UniProt Q13255); assay: Agonist activity at human metabotropic glutamate receptor 1 expressed in HEK293 cells assessed as induction of Ca2+ internalization after 1 hr by fluo-4-AM dye based fluorescence assay; assay type: functional, cell-based
# [20] = target: Metabotropic glutamate receptor 5 (Homo sapiens) (UniProt P41594); assay: Agonist activity at human metabotropic glutamate receptor 5 expressed in HEK293 cells assessed as induction of Ca2+ internalization after 1 hr by fluo-4-AM dye based fluorescence assay; assay type: functional, cell-based
# [21] = target: Metabotropic glutamate receptor 5 (Homo sapiens) (UniProt P41594); assay: Antagonist activity at human metabotropic glutamate receptor 5 expressed in HEK293 cells assessed as inhibition of glutamate-induced Ca2+ internalization after 1 hr by fluo-4-AM dye based fluorescence assay; assay type: functional, cell-based
# [22] = target: T1, Metabotropic glutamate receptor 2; assay: Displacement of [3H]-JNJ46281222 from human metabotropic glutamate receptor 2 expressed in CHOK1 cell membranes after 60 mins by liquid scintillation counting method
# Target sequence in this assay (Q14416 whole entry): as the sequence (Q14416 whole entry) above
# [23] = target: T1, Metabotropic glutamate receptor 2; assay: Positive allosteric modulation of human metabotropic glutamate receptor 2 expressed in CHOK1 cells assessed as cellular impedance response by label-free xCELLigence assay
# Target sequence in this assay (Q14416 19-872 limits assumed): as the sequence (Q14416 19-872 limits assumed) above
# [24] = target: T1, Metabotropic glutamate receptor 2; assay: Positive allosteric modulation of human metabotropic glutamate receptor 2 expressed in CHOK1 cells assessed as cellular impedance at 60 nM incubated for 5mins followed by compound washout in presence of endogenous glutamate levels by RTCA; assay type: cell-based
# Target sequence in this assay (Q14416 19-872 limits assumed): as above
# [25] = target: T1, Metabotropic glutamate receptor 2; assay: Positive allosteric modulation of human metabotropic glutamate receptor 2 expressed in CHOK1 cells assessed as cellular impedance measured for 20 mins with 15 sec time interval followed by 40 mins with 5 mins time interval and subsequently measured with 15 mins time interval in presence of endogenous glutamate levels by RTCA; assay type: cell-based
# Method in brief: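 Whole-cell impedance (Cell Index) in CHO-K1_hmGlu2 cells, 40,000/well, 18 h at 37°C before compound addition. Endogenous glutamate was about 90 µM. […] Three experiments in duplicate.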
# Target sequence in this assay (Q14416 whole entry): as the sequence (Q14416 whole entry) above
# [26] = target: T1, Metabotropic glutamate receptor 2; assay: Positive allosteric modulation of human metabotropic glutamate receptor 2 expressed in CHOK1 cells assessed as cellular impedance at 600 nM incubated for 5mins followed by compound washout in presence of endogenous glutamate levels by RTCA; assay type: cell-based
# Target sequence in this assay (Q14416 19-872 limits assumed): as the sequence (Q14416 19-872 limits assumed) above
Structure (SMILES),Activity [1],Kd [2],Activity [3],EC50 [4],inhibition [5],Activity [6],TIME [7],K [8],inhibition [9],inhibition [10],inhibition [11],inhibition [12],Activity [13],Activity [14],K [15],Ki [16],inhibition [17],Activity [18],Activity [19],Activity [20],also measured
CC(C)C(=O)c1ccc(OCc2ccc(CNC(=O)c3cn(C)cn3)cc2)c(C(F)(F)F)c1O,,100 nM,,107 nM,,,0.14 h,0.12 min⁻¹,,,,,,,1.2 ×10⁶ /M/min,,,,,,Ki [22]: 79.4 nM
O[C@]1(C2CC2)CC[C@H](Nc2ccc(-c3ccn4c(CC5CC5)nnc4c3C(F)(F)F)cc2Cl)CC1,,1.5 nM,,1.12 nM,,,0.825 h,0.02 min⁻¹,,,,,,,1.4 ×10⁷ /M/min,0.891 nM,,,,,EC80 [23]: 60 nM; Activity [24]: Active; EC50 [25]: 11.2 nM
FC(F)(F)c1c(-c2ccc(OC3CCOCC3)c(Cl)c2)ccn2c(CC3CC3)nnc12,inactive,12.3 nM,inactive,38 nM,inactive,inactive,0.0683 h,0.241 min⁻¹,inactive,inactive,inactive,inactive,inactive,inactive,2 ×10⁷ /M/min,5.25 nM,inactive,inactive,inactive,inactive,EC80 [23]: 600 nM; Activity [26]: inactive; EC50 [25]: 89.1 nM; inhibition [21]: inactive

# The next lines start with results.
Activity [1],Kd [2],Activity [3],EC50 [4],inhibition [5],Activity [6],TIME [7],K [8],inhibition [9],inhibition [10],inhibition [11],inhibition [12],Activity [13],Activity [14],K [15],Ki [16],inhibition [17],Activity [18],Activity [19],Activity [20],Structure (SMILES),also measured
inactive,10.8 nM,inactive,41.7 nM,inactive,inactive,0.227 h,0.074 min⁻¹,inactive,inactive,inactive,inactive,inactive,inactive,6.7 ×10⁶ /M/min,6.03 nM,inactive,inactive,inactive,inactive,O[C@H]1CC[C@H](Nc2ccc(-c3ccn4c(CC(F)(F)F)nnc4c3Cl)cc2Cl)CC1,inhibition [21]: inactive
inactive,12.7 nM,inactive,63.1 nM,inactive,inactive,0.273 h,0.061 min⁻¹,inactive,inactive,inactive,inactive,inactive,inactive,4.8 ×10⁶ /M/min,10.2 nM,inactive,inactive,inactive,inactive,Fc1cc(-c2ccn3c(CC4CC4)nnc3c2Cl)ccc1NC1CC1,inhibition [21]: inactive
